Assay results gathered from unrelated publications.
Cell line: MDA-MB-468
Effect on: cell growth or viability

Compound	assay	setting	IC50
Oc1ccc(N=Nc2ccccc2)c2ccccc12	MTT	–	4.9 µM
O=S(=O)(Cc1ccccc1)NN=Cc1cn(CCN2CCOCC2)c2ccccc12	MTT	48 h	50.6 µM
CCc1ccc(N2NC(=O)/C(=C/c3ccc(-c4ccc(S(=O)(=O)Nc5nccs5)cc4)o3)C2=O)cc1	MTT	48 h	44 µM
COc1cccc2c1C(=O)c1c(O)c3c(c(O)c1C2=O)C[C@@](O)(C(=O)CO)C[C@@H]3O[C@H]1C[C@H](N)[C@H](O)[C@H](C)O1	resazurin	72 h	0.1 µM
COc1ccc(/C=C/C(=O)c2cc(Br)ccc(=O)c2O)cc1	MTT	72 h	6.6 µM
CCN1CCN(Cc2ccc(Nc3ncc(F)c(-c4cc(F)c5nc(C)n(C(C)C)c5c4)n3)nc2)CC1	CCK-8	–	0.711 µM
COc1cc(/C=C2\SC(=O)NC2=O)ccc1OCc1ccc(Cl)cc1Cl	MTT	48 h	32.5 µM
Cc1c2cccc(Sc3ccccc3)c2c2c3c(cccc13)[S+](c1ccccc1)C2 (centres unmarked)	MTT	–	0.71 µM
COc1ccc(S(=O)(=O)NN=Cc2cn(CCN3CCOCC3)c3ccccc23)cc1	MTT	48 h	43.3 µM
COc1ccc(Br)cc1/C=C/C(=O)c1ccc(NC(C)=O)cc1	MTT	48 h	2.4 µM
c1ccc2c(c1)Cc1c(Cc3csc4ccccc34)ccc3cccc-2c13	MTT	–	157 µM
O=S(=O)(NN=Cc1cn(CCN2CCOCC2)c2ccccc12)c1ccccc1	MTT	48 h	47 µM
Nc1ccc2cc3[nH]c4cc(N)ccc4c3nc2c1	MTT	–	0.11 µM
O=C(CSc1nc2ccc(N=Cc3ccc(Sc4nnnn4-c4ccccc4)o3)cc2s1)N1CCOCC1	MTT	48 h	26.9 µM
O=S(=O)(NN=Cc1cn(CCN2CCOCC2)c2ccccc12)c1ccc(Cl)cc1	MTT	48 h	8.2 µM
CN(N=O)c1ccc(C=Cc2ccnc3ccccc23)cc1	MTT	–	3.5 µM
O=S(=O)(NN=Cc1cn(CCN2CCOCC2)c2ccccc12)c1ccc(F)cc1	MTT	48 h	15 µM
Cc1ccccc1Sc1cc2ccccc2c2ccccc12	MTT	–	29 µM
O=S(=O)(NN=Cc1cn(CCN2CCOCC2)c2ccccc12)c1cccc2ncccc12	MTT	48 h	32.2 µM
CC(=O)Nc1nc(C)c(-c2csc(Nc3ccccc3)n2)s1	MTT	72 h	11.1 µM
